ASAP1 GAP inh: inhibitors of human ASAP1 ArfGAP activity, primary screen, biochemical, fluorescence polarization; ASAP1-stimulated ARF1 GTP hydrolysis, GDP FP detection; inhibition, % at 16.5 µM; Arf-GAP with SH3 domain, ANK repeat and PH domain-containing protein 1 (Homo sapiens), …; actives 0.19% (n = 360,000); in the data active = inhibition above about 25%;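 also: 0% = vehicle with enzyme and substrate and 100% = no enzyme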
Target sequence (Q9ULH1 325-724 limits assumed): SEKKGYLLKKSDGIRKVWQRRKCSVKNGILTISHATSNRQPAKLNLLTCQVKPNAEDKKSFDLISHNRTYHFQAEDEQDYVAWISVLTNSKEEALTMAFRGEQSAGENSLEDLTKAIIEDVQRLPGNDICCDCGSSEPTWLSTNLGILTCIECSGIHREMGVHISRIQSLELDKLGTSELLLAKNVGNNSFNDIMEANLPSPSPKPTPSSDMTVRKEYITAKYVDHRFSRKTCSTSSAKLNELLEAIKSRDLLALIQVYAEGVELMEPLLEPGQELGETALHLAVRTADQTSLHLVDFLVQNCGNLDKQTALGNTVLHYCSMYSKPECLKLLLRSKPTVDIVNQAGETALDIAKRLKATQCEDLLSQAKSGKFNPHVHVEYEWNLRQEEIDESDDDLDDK
SMARCA2 activ: SMARCA2 (BRM) function activators, primary screen, cell-based, luminescence, high throughput; activation, % at 9.1 µM; actives 1% (n = 370,000); AID 652017, 2013; MG213 cells, MMTV-luciferase reporter, dexamethasone, overnight; in the data active = activation above about 7.8%;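 also: 0% = vehicle wells and 100% = reference activator wells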
ARFGAP1 inh: inhibitors of rat ARFGAP1 GAP activity, primary screen, biochemical, fluorescence polarization, GDP tracer; Arfgap1-stimulated ARF1 GTP hydrolysis, GDP FP detection; actives 0.26% (n = 360,000); inhibition, % at 16.5 µM; ADP-ribosylation factor GTPase-activating protein 1 (Rattus norvegicus), Q62848; AID 651572, 2012;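 active = inhibition above a per-plate limit, mean inhibition of low control wells plus 3 SD, cut at about 25% in these data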;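 also: 0% = DMSO wells with enzyme and 100% = wells lacking Arfgap1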
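Material: truncated rat Arfgap1 GAP domain; Incubation: compound-enzyme preincubation 20 min, reaction 120 min, detection 60 min, 25 °C; Read-out: percent inhibition of Arfgap1-stimulated GTP hydrolysis; Technique: FP, GDP Alexa 633 tracer displaced from anti-GDP antibody, 620/688 nm; Controls: No-Arfgap1 wells (100%) versus DMSO full-reaction wells (0%); Replication: single well per compound.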
esBAF inh: Bmi1 luciferase reporter increase in mESCs, primary screen, esBAF inhibitor project, mouse ES cells, Bmi1 luciferase knock-in, single point; reporter increase, % at 12.5 µM; 24 h; 100% = twice the neutral-well signal; AID 602393, 2012; actives 2% (n = 350,000); in the data active = activation above about 40%;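 also: 0% = median of the plate's neutral control wells and 100% = double that signal; a rise in the Bmi1 reporter signal indicates esBAF inhibition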
Numbers without * were called inactive; ? = inconclusive; . = no result given. Rows were chosen to be rich in hits. Some 2.6% of all compounds tested hit in one or more screens of this group.

SMILES	ASAP1 GAP inh	SMARCA2 activ	ARFGAP1 inh	esBAF inh
O=C(Nc1nnc(CCc2ccccc2)s1)c1cccs1	3	4	-3	46*
CCCCc1ccc(NC(=O)C2CCCC2)cc1	-2	7.8*	0	.
CN1C(=O)c2cc(NC(=O)c3cccs3)ccc2OC[C@H]2O[C@H](CC(=O)NCCN3CCCCC3)CC[C@@H]21	.	.	.	5
CNC[C@@H]1Oc2ccc(N(C)C)cc2CC(=O)N([C@H](C)CO)C[C@H]1C	.	.	.	6
CC1CCCN(C(=O)COC(=O)Cc2c(F)cccc2Cl)C1 (configuration not stated)	-2	2	0	45*
N/C(=N\OC(=O)C12CC3CC(CC(C3)C1)C2)c1ccccn1	12	2	0	75*
O=C1CC(c2ccc(O)cc2)Oc2cc(O)cc(O)c21 (configuration not stated)	-1	-1	0	19
O=C(CSc1nc2ccccc2s1)c1ccc(O)cc1O	5	1	1	51*
COc1ccccc1Nc1nnc(C)c(=O)[nH]1	6	3	9	3
Cc1cc(/C=C2\NC(=S)N(C)C2=O)ccc1N1CCCC1	-8	-1	-2	65*
COc1ccc2[nH]c(C(=O)N/N=C/c3ccccc3OC)cc2c1	14	-1	12	-5
Cc1noc(C)c1S(=O)(=O)Nc1ccc2c(c1)C(=O)N([C@@H](C)CO)C[C@@H](C)[C@H](CN(C)C(=O)Nc1ccc(F)cc1)OCCCC[C@@H](C)O2	.	.	.	10
Fc1ccccc1-c1nc(-c2ccccc2)no1	-7	5	-1	-4
COc1ccc(CN(C)C[C@@H]2OCCCC[C@H](C)Oc3ccc(NC(=O)c4ccncc4)cc3C(=O)N([C@H](C)CO)C[C@@H]2C)cc1	.	.	.	-6
CCCn1nc2cc(C(=O)NCCc3cccs3)ccc2c1OCC	13	4	5	72*
Cc1ccc(-c2cnc3c(c2)C(=O)N([C@@H](C)CO)C[C@@H](C)[C@H](CN(C)CC2CCOCC2)O3)cc1	.	.	.	-2
CCCCc1nc2cc(C(=O)N3CCCC(COC)C3)ccc2o1 (configuration not stated)	-15	3	-9	63*
Cc1ccc(S(=O)(=O)CCC(=O)OCC(=O)NNC(=O)c2ccc([N+](=O)[O-])cc2)cc1	-12	-2	-2	-4
COc1ccc(-c2nnc(SCC(=O)N3CCCC3)o2)cc1	8	6	4	45*
c1ccc(-c2noc(-c3cccc4ccccc34)n2)cc1	8	6	-2	76*
CCOC(=O)c1cnn2c(C)cc(-c3ccccc3)nc12	-8	7.9*	5	.
O=C(N/N=C/c1cccc(F)c1)c1cc(-c2ccco2)nc2ccccc12	-5	-6	-11	79*
C[C@H](O)C#Cc1ccc2c(c1)O[C@H](CN(C)C(=O)c1ccccc1)[C@@H](C)CN([C@H](C)CO)S2(=O)=O	.	.	.	4
FC(F)(F)c1cccc(-c2cc3nc(NCCOc4ccccc4)ccn3n2)c1	2	0	19	34
O=c1oc(CCCO)cc2ccc(Br)cc12	-10	-6	1	3
SMILES	ASAP1 GAP inh	SMARCA2 activ	ARFGAP1 inh	esBAF inh
O=C(Nc1ccc(N2CCCCC2)cc1)c1ccc(F)cc1F	-2	1	20	-29
N/C(=N\OC(=O)COc1ccc(Cl)cc1Cl)c1ccncc1	11	0	0	71*
Cc1cc(N2CCCC2)ccc1/C=C1/C(=O)N(C)C(=S)N1C	0	-3	-4	13
COc1ccccc1Oc1ccc(N/C=C/C(=O)c2ccco2)cc1	17	3	8	87*
OC[C@@H]1[C@H](c2ccc(Br)cc2)[C@H]2CNCCCCN12	.	.	.	-2
COc1ccc(NC(=O)Nc2ccc3c(c2)CC(=O)N([C@@H](C)CO)C[C@@H](C)[C@@H](CN(C)S(=O)(=O)c2ccc(OC)cc2)O3)cc1	.	.	.	8
CC(C)(C)CC(=O)Nc1nnc(CCc2ccccc2)s1	-1	2	-8	?
O=C(Nc1cccc([N+](=O)[O-])c1)NC1CCCCCCC1	8	-1	11	78*
